From ChEMBL document CHEMBL2407084, “Novel imino sugar α-glucosidase inhibitors as antiviral compounds” (Bioorg Med Chem, 2013)
The source made the active and inactive calls. The rule behind the calls is not given here.

Columns and labels:
[1] = test system: Bovine viral diarrhea virus 1; test: Antiviral activity against Bovine viral diarrhea virus infected in MDBK cells assessed as reduction in viral infectivity at 50 uM treated for 24 hrs followed by compound washout followed by serially diluted compound treatment measured after 24 hrs by fluorescence microscopic analysis; format: functional, organism-based
In short: (§1)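 Supernatant from BVDV-infected MDBK cells (MOI 1, 24 h with compound) was clarified, and fivefold serial dilutions infected naive MDBK cells for 24 h. Cells were fixed in 4% paraformaldehyde, blocked in milk, permeabilised with Triton X-100, and probed with MAb103/105 against NS2/3 then FITC anti-mouse. DAPI counterstain. Foci counted by fluorescence microscopy to give FFU/ml relative to untreated control; three experiments, mean and SD.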

[2] = test system: Bovine viral diarrhea virus 1; test: Antiviral activity against Bovine viral diarrhea virus infected in MDBK cells assessed as reduction in viral RNA level at 50 uM after 24 hrs by RT-PCR analysis; format: functional, organism-based
In short: (§2)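 MDBK cells (1.75 10^6/well) infected with BVDV at MOI 1, then incubated with imino sugar for 24 h. Medium was clarified by centrifugation and viral RNA purified, then DNase-treated. SYBR green real-time RT-PCR used primers amplifying a 334-bp NS2 segment, 35 cycles. Copies were calibrated against a standard curve of serially diluted BVDV stock.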

[3] = test system: Bovine viral diarrhea virus 1; test: Antiviral activity against Bovine viral diarrhea virus infected in MDBK cells assessed as reduction in viral RNA level at 10 uM after 24 hrs by RT-PCR analysis; format: functional, organism-based; in short: as §2
MDBK [4] = test: Inhibition of endoplasmic reticulum alpha-glucosidase 1 in MDBK cells assessed as accumulation of triglucosylated Man5GlcNAc1 after 24 hrs by NP-HPLC analysis relative to Man4GlcNAc1 level; format: cell-based; conditions: Bos taurus
In short: (§3)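 Uninfected MDBK cells (1 10^6/well) were grown with a range of imino sugar concentrations for 24 h at 37 °C. Free oligosaccharides were extracted, labelled with 2-anthranilic acid, and purified on amide and ConA-Sepharose columns. They were separated by NP-HPLC. Peak areas of tri-glucosylated (glucosidase I) or mono-glucosylated (glucosidase II) Man5GlcNAc1 were expressed relative to Man4GlcNAc1. Mean and SD.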

MDBK [5] = test: Inhibition of endoplasmic reticulum alpha-glucosidase 1 in MDBK cells assessed as accumulation of triglucosylated Man5GlcNAc1 after 24 hrs by NP-HPLC analysis; format: cell-based; conditions: Bos taurus; in short: as §3
MDBK [6] = test: Inhibition of endoplasmic reticulum alpha-glucosidase 2 in MDBK cells assessed as accumulation of monoglucosylated Man5GlcNAc1 after 24 hrs by NP-HPLC analysis relative to Man4GlcNAc1 level; format: cell-based; conditions: Bos taurus; in short: as §3
MDBK [7] = test: Inhibition of endoplasmic reticulum alpha-glucosidase 2 in MDBK cells assessed as accumulation of monoglucosylated Man5GlcNAc1 after 24 hrs by NP-HPLC analysis; format: cell-based; conditions: Bos taurus; in short: as §3
[8] = Cytotoxicity against MDBK cells after 72 hrs by MTS assay; format: cell-based, Bos taurus; conditions: cattle
In short: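 MDBK cells (5 10^3/well) were plated for 24 h, then given fresh medium with a range of imino sugar concentrations for 72 h. MTS–phenazine methosulfate (20:1) was added for 1 h and absorbance read at 490 nm. Triplicates. CC50 is the concentration giving A490 at 50% of untreated controls.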

MDBK [9] = test: Inhibition of BVDV endoplasmic reticulum alpha-glucosidase 2 infected in MDBK cells assessed as increase in E2 protein glucosylation at 100 uM after 24 hrs by Western blotting analysis; format: cell-based; conditions: Bovine viral diarrhea virus 1
MDBK [10] = test: Inhibition of BVDV endoplasmic reticulum alpha-glucosidase 1 infected in MDBK cells assessed as increase in E2 protein glucosylation at 100 uM after 24 hrs by Western blotting analysis; format: cell-based; conditions: Bovine viral diarrhea virus 1
[11] = test system: Bovine viral diarrhea virus 1; test: Antiviral activity against Bovine viral diarrhea virus infected in MDBK cells assessed as reduction in viral infectivity at 10 uM treated for 24 hrs followed by compound washout followed by serially diluted compound treatment measured after 24 hrs by fluorescence microscopic analysis; format: functional, organism-based; in short: as §1

Structure (SMILES) | Activity [1] | Activity [2] | Activity [3] | fold change (FC) (MDBK [4]) | INH (MDBK [5]) | fold change (FC) (MDBK [6]) | Concentration giving inhibition (MDBK [7]) | CC50 at 72 h [8] | activity call (active / not active) (MDBK [9]) | glucosidase I inhibition (active/not active) (MDBK [10]) | Activity [11] | inhibition (MDBK [5]) | inhibition (MDBK [7])
OC[C@@H]1[C@@H](O)[C@H](O)[C@@H](O)CN1CCc1cn(CC23CC4CC(CC(C4)C2)C3)nn1 | Active | Active | inactive | 0.82 | 100 µM | 5.1 | 100 µM | > 250 µM |  |  |  |  | 
OC[C@@H]1[C@@H](O)[C@H](O)[C@@H](O)CN1CCCCCCCCCCn1cc(COCC23CC4CC(CC(C4)C2)C3)nn1 |  |  | Active | 0.26 | 10 µM | 5.8 | 5 µM | 29.2 µM | inactive | inactive | Active |  | 
OC[C@@H]1[C@@H](O)[C@H](O)[C@@H](O)CN1CCCCCCn1cc(COCC23CC4CC(CC(C4)C2)C3)nn1 |  |  |  | 11.4 | 100 µM | 8.3 | 10 µM | 205 µM | Active | Active | Active |  | 
OC[C@@H]1[C@@H](O)[C@H](O)[C@@H](O)CN1Cc1cn(CC23CC4CC(CC(C4)C2)C3)nn1 | Active |  | inactive | 0.54 | 100 µM | 3 | 100 µM | > 250 µM |  |  |  |  | 
OC[C@@H]1[C@H](O)[C@H](O)[C@@H](O)CN1CCCCn1cc(COCC23CC4CC(CC(C4)C2)C3)nn1 | Active |  |  |  |  |  |  | > 250 µM | inactive | inactive | Active | inactive | inactive
OC[C@@H]1[C@@H](O)[C@H](O)[C@@H](O)CN1CCCCCCCCn1cc(COCC23CC4CC(CC(C4)C2)C3)nn1 |  |  | Active | 2 | 25 µM | 5.4 | 10 µM | 51.7 µM |  |  | Active |  | 
OC[C@@H]1[C@@H](O)[C@H](O)[C@@H](O)CN1CCCCc1cn(CC23CC4CC(CC(C4)C2)C3)nn1 | Active | Active | inactive | 1.44 | 100 µM | 5.2 | 50 µM | > 250 µM |  |  |  |  | 
OC[C@@H]1[C@@H](O)[C@H](O)[C@@H](O)CN1CCCCn1cc(COCC23CC4CC(CC(C4)C2)C3)nn1 |  |  | Active | 1.52 | 100 µM | 6 | 100 µM | > 250 µM | inactive | inactive | Active |  | 
